Measurements taken from ChEMBL document CHEMBL1142205 (Antimicrob Agents Chemother, 2007).
The source made the active and inactive calls. No cut-off for these calls is given here.

Assays:
Plasmodium falciparum [1] = test: Restoration of nuclear GCN5 activity in Plasmodium falciparum at 50 uM in presence of 300 uM mannitol
Plasmodium falciparum [2] = test: Growth inhibition of chloroquine-susceptible Plasmodium falciparum 3D7 at 5 uM; assay type: functional, organism-based
Procedure, shortened: (§1)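 Strain 3D7, sorbitol-synchronized rings, seeded at 0.5% parasitemia, 5% hematocrit in O+ erythrocytes, RPMI/Albumax medium, 37°C, 5% CO2/3% O2. Continuous exposure to 5 or 20 μM (or none); parasitemia counted daily for 4 days on Giemsa smears, three replicates per point.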

Plasmodium falciparum [3] = test: Restoration of nuclear GCN5 activity in Plasmodium falciparum at 50 uM in presence of 400 units/ml superoxide dismutase
Plasmodium falciparum [4] = test: Restoration of nuclear GCN5 activity in Plasmodium falciparum at 50 uM in presence of 5000 units/ml catalase
Plasmodium falciparum [5] = test: Antimalarial activity against chloroquine-resistant Plasmodium falciparum Dd2; assay type: functional, organism-based
Procedure, shortened: (§2)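 Asexual P. falciparum cultured in human O+ erythrocytes at 37°C under 5% CO2/3% O2 and sorbitol-synchronised. Ring stages were set at 1% parasitemia and 5% hematocrit in low-hypoxanthine medium, in triplicate. […] Uninfected-RBC counts were subtracted and IC50/IC90 taken by linear regression with 95% CI.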

Plasmodium falciparum [6] = test: Inhibition of GCN5 in Plasmodium falciparum assessed as hyperacetylation of H3-K9 and H3-K14 at 20 uM after 12 hrs; details: 3D7, in the assay text read “hypoacetylation” for “hyperacetylation”
Procedure, shortened: (§3)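 Unsynchronized 3D7 cultures exposed to 20 μM drug for 4 or 12 h (aliquots treated from 0 or 8 h, all harvested at 12 h), with or without 300 μM mannitol. Histones acid-extracted, equal amounts run on SDS-PAGE and immunoblotted with acetylation site-specific antibodies; anti-H4 as loading control.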

Plasmodium falciparum [7] = test: Growth restoration of Plasmodium falciparum at 50 uM with 400 uM mannitol; assay type: functional, organism-based
Procedure, shortened: (§4)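 Maturation assay: synchronized ring-stage parasites in 24-well plates with 50 μM drug and increasing mannitol concentrations. When control schizonts matured, schizonts per 5,000 red cells counted in each well.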

Plasmodium falciparum [8] = test: Growth inhibition of chloroquine-resistant Plasmodium falciparum 7G8 at 5 uM; assay type: functional, organism-based
Procedure, shortened: (§5)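 Sorbitol-synchronised ring-stage parasites were seeded at 0.5% parasitemia and 5% hematocrit in 24-well plates. […] Parasitemia was counted daily for 4 days on Giemsa-stained smears, as means of three replicate samples.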

Plasmodium falciparum [9] = test: Increase of Plasmodium falciparum 3D7 mitochondrial DNA damage by real-time PCR analysis; assay type: functional
Procedure, shortened: (§6)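 3D7 early trophozoites at 5% parasitemia and 5% hematocrit exposed to drug or DMSO for 6 h at 37°C. Genomic DNA by proteinase K/phenol-chloroform, quantified by dot blot; SYBR green real-time PCR on 1 ng DNA. Lesions derived from CT shift relative to control, control amplification efficiency set at 1.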

Plasmodium falciparum [10] = test: Increase in intracellular reactive oxygen species in Plasmodium falciparum at 50 uM; assay type: functional, organism-based
Procedure, shortened: (§7)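 Parasitized cells preloaded with 50 μM DCFH-DA, 37°C, 30 min, washed, then exposed to drug for 4 h, alone or with mannitol (50 μM) or ascorbic acid plus reduced glutathione (1 mM each). Flow cytometry at ex 485/em 535 nm; ROS taken as mean fluorescence intensity. SD from three experiments.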

Plasmodium falciparum [11] = test: Increased DNA damage in Plasmodium falciparum after 12 hrs in TUNEL assay; assay type: functional, organism-based
Procedure, shortened: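 Ring-stage parasites exposed to 20 or 50 μM for 12 h, with or without 400 μM mannitol. Percoll-purified, fixed on poly-L-lysine slides, TUNEL with fluorescein-dUTP, propidium iodide counterstain. 300 cells scored per treatment for percent labeled; triplicate samples.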

Plasmodium falciparum [12] = test: Antimalarial activity against chloroquine-resistant Plasmodium falciparum 7G8; assay type: functional, organism-based; procedure, shortened: as §2
Plasmodium falciparum [13] = test: Growth restoration of Plasmodium falciparum at 50 uM with 300 uM mannitol; assay type: functional, organism-based; procedure, shortened: as §4
Plasmodium falciparum [14] = test: Increase of Plasmodium falciparum 3D7 nuclear DNA damage by real-time PCR analysis; assay type: functional; procedure, shortened: as §6
Plasmodium falciparum [15] = test: Decreased reactive oxygen species in Plasmodium falciparum with 1 mM ascorbic acid and 1 mM reduced glutathione; assay type: functional, organism-based; procedure, shortened: as §7
Plasmodium falciparum [16] = test: Inhibition of Plasmodium falciparum 3D7 recombinant GCN5 by HAT assay at 100 uM
Procedure, shortened: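 Recombinant PfGCN5 HAT domain (30 ng) with 1 μg bovine core histones preincubated ± drug in HAT buffer, 30°C, 10 min, then 0.1 μCi [3H]acetyl-CoA for 10 min. Half spotted on P-81 filters, washed at pH 9.2, scintillation counted; half resolved by SDS-PAGE/fluorography. DMSO solvent control; triplicates.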

Plasmodium falciparum [17] = test: Pro-oxidant activity in Plasmodium falciparum as increased ROS; assay type: functional, organism-based; procedure, shortened: as §7
Plasmodium falciparum [18] = test: Growth inhibition of chloroquine-resistant Plasmodium falciparum 7G8 at 20 uM; assay type: functional, organism-based; procedure, shortened: as §5
Plasmodium falciparum [19] = test: Activity of GCN5 in Plasmodium falciparum assessed as increase in acetylation of H3-K9 and H3-K14 at 20 uM in presence of mannitol; procedure, shortened: as §3
Plasmodium falciparum [20] = test: (§8) Antimalarial activity against chloroquine-susceptible Plasmodium falciparum D10; assay type: functional, organism-based; procedure, shortened: as §2
Plasmodium falciparum [21] = test: Inhibition of nuclear GCN5 in Plasmodium falciparum after 8 hrs by liquid HAT assay at 25 to 100 uM
Plasmodium falciparum [22] = test: as §8; assay type: functional, organism-based; procedure, shortened: as §2; remark: listed apart in the source
Plasmodium falciparum [23] = test: Decreased reactive oxygen species in Plasmodium falciparum with 50 uM mannitol; assay type: functional, organism-based; procedure, shortened: as §7
Plasmodium falciparum [24] = test: Increased intracellular reactive oxygen species in Plasmodium falciparum at 1 uM; assay type: functional, organism-based; procedure, shortened: as §7
Plasmodium falciparum [25] = test: Growth inhibition of chloroquine-susceptible Plasmodium falciparum 3D7 at 20 uM; assay type: functional, organism-based; procedure, shortened: as §1
Plasmodium falciparum [26] = test: Growth arrest of Plasmodium falciparum at 50 uM; assay type: functional, organism-based; procedure, shortened: as §4

SMILES: COc1cc(/C=C/C(=O)CC(=O)/C=C/c2ccc(O)c(OC)c2)ccc1O [CURCUMIN]
- Activity (Plasmodium falciparum [1]): Active
- Activity (Plasmodium falciparum [2]): Active
- Activity (Plasmodium falciparum [3]): Active
- Activity (Plasmodium falciparum [4]): Active
- IC50 (Plasmodium falciparum [5]): 27.4 µM
- IC90 (Plasmodium falciparum [5]): 49.4 µM
- Activity (Plasmodium falciparum [6]): Active
- Activity (Plasmodium falciparum [7]): Active
- Activity (Plasmodium falciparum [8]): Active
- Activity (Plasmodium falciparum [9]): Active
- Activity (Plasmodium falciparum [10]): Active
- Activity (Plasmodium falciparum [11]): Active
- IC50 (Plasmodium falciparum [12]): 29.6 µM
- IC90 (Plasmodium falciparum [12]): 53.3 µM
- Activity (Plasmodium falciparum [13]): Active
- Activity (Plasmodium falciparum [14]): Active
- Activity (Plasmodium falciparum [15]): Active
- inhibition (Plasmodium falciparum [16]): 95%
- Activity (Plasmodium falciparum [17]): Dose-dependent effect
- Activity (Plasmodium falciparum [18]): Active
- Activity (Plasmodium falciparum [19]): Active
- IC50 (Plasmodium falciparum [20]): 22.9 µM
- IC90 (Plasmodium falciparum [20]): 41.3 µM
- Activity (Plasmodium falciparum [21]): Active
- IC50 (Plasmodium falciparum [22]): 22.9 µM
- IC90 (Plasmodium falciparum [22]): 41.3 µM
- Activity (Plasmodium falciparum [23]): Active
- Activity (Plasmodium falciparum [24]): Active
- Activity (Plasmodium falciparum [25]): Active
- Activity (Plasmodium falciparum [26]): Active
